Common to all, as to assay type: functional
Experiment [1] relates to Mus musculus. Kind of experiment: Compound was evaluated for the antimetrazole effect by administering through intravenous route at the pretreatment period of 5 min. Put shortly: (§1)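 Male CFLP outbred albino mice (19–21 g) dosed iv, 5–240 min before challenge. Vehicle: 5 mg compound in propylene glycol/Chremofor EL/distilled water (2:1:7 mL), diluted with distilled water. Metrazol (pentylenetetrazol) 125 mg/kg sc in distilled water. Mice counted protected if no tonic-extensor convulsions over 60 min of observation. ED50 and confidence limits by Litchfield–Wilcoxon.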

For experiment [2], the system named is Mus musculus. The experiment can be described thus: Compound was evaluated for the muscle relaxant effect by administering through intravenous route at the pretreatment period of 5 min. Put shortly: (§2)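 Rotarod test in male CFLP mice (19–21 g) given compound iv 5–240 min beforehand, in propylene glycol/Chremofor EL/water vehicle diluted with distilled water. Mice were preselected and trained to stay 120 s on a 20 mm rod turning at 12 min⁻¹. Fallers were expressed as percentage of the dose group. ED50 by Litchfield–Wilcoxon.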

In experiment [3] the test system is Mus musculus. The experiment can be described thus: Ester brain level after 5 minutes of administration of 1.07 mg/kg in antimetrazole assay.
The subject of experiment [4] is Mus musculus. Kind of experiment: Ester brain level after 5 minutes of administration of 0.96 mg/kg in muscle relaxant assay.
Experiment [5] relates to Mus musculus. The experiment can be described thus: Compound was evaluated for the antimetrazole effect by administering through intravenous route at the pretreatment period of 20 min. Put shortly:
as §1

The subject of experiment [6] is Mus musculus. Kind of experiment: Compound was evaluated for the muscle relaxant effect by administering through intravenous route at the pretreatment period of 2400 min.
Experiment [7] has as its system Mus musculus. Kind of experiment: Compound was evaluated for the antimetrazole effect by administering through intravenous route at the pretreatment period of 120 min. Put shortly: as §1
Experiment [8] has as its system Mus musculus. The experiment can be described thus: Compound was evaluated for the antimetrazole effect by administering through intravenous route at the pretreatment period of 10 min. The method in brief:
as §1

Experiment [9] concerns Mus musculus. Kind of experiment: Compound was evaluated for the antimetrazole effect by administering through intravenous route at the pretreatment period of 240 min. Put shortly: as §1
Experiment [10] has as its system Mus musculus. The experiment can be described thus: Ester brain level after 10 minutes of administration of 0.46 mg/kg in antimetrazole assay.
The subject of experiment [11] is Mus musculus. Kind of experiment: Ester brain level after 30 minutes of administration of 0.28 mg/kg in antimetrazole assay.
Experiment [12] relates to Mus musculus. Kind of experiment: Oxazepam brain level after 30 minutes of administration of 0.28 mg/kg in antimetrazole assay.
Experiment [13] deals with Mus musculus. The experiment can be described thus: Oxazepam brain level after 10 minutes of administration of 0.46 mg/kg in antimetrazole assay.
For experiment [14], the system named is Mus musculus. Kind of experiment: Oxazepam brain level after 120 minutes of administration of 0.32 mg/kg in antimetrazole assay.
Experiment [15] relates to Mus musculus. Kind of experiment: Oxazepam brain level after 5 minutes of administration of 1.07 mg/kg in antimetrazole assay.
Experiment [16] deals with Mus musculus. Kind of experiment: Compound was evaluated for the muscle relaxant effect by administering through intravenous route at the pretreatment period of 20 min. Put shortly:
as §2

Experiment [17] has as its system Mus musculus. Kind of experiment: Ester brain level after 30 minutes of administration of 2.82 mg/kg in muscle relaxant assay.
Experiment [18] deals with Mus musculus. Kind of experiment: Compound was evaluated for the muscle relaxant effect by administering through intravenous route at the pretreatment period of 120 min. The method in brief: as §2
In experiment [19] the test system is Mus musculus. Kind of experiment: Compound was evaluated for the muscle relaxant effect by administering through intravenous route at the pretreatment period of 10 min. The method in brief: as §2
For experiment [20], the system named is Mus musculus. Kind of experiment: Ester brain level after 120 minutes of administration of 0.32 mg/kg in antimetrazole assay.
The subject of experiment [21] is Mus musculus. Kind of experiment: Oxazepam brain level after 5 minutes of administration of 0.96 mg/kg in muscle relaxant assay.
Experiment [22] relates to Mus musculus. The experiment can be described thus: Oxazepam brain level after 30 minutes of administration of 2.82 mg/kg in muscle relaxant assay.
Experiment [23] has as its system Mus musculus. Kind of experiment: Compound was evaluated for the antimetrazole effect by administering through intravenous route at the pretreatment period 240 min. Put shortly:
as §1

Experiment [24] relates to Mus musculus. Kind of experiment: Compound was evaluated for the muscle relaxant effect by administering through intravenous route at the pretreatment period of 240 min. Put shortly: as §2

Broadly, the ED50 is the midpoint of the dose-response relation. `CCC(CC)C(=O)OC1N=C(c2ccccc2)c2cc(Cl)ccc2NC1=O` (stereo not given): the ED50 is 1.07 mg/kg in the experiment on Mus musculus [1]; 0.95 mg/kg in the experiment on Mus musculus [2]; 0.31 mg/kg with Mus musculus [5]; 9.1 mg/kg in the experiment with Mus musculus [6]; 0.32 mg/kg in the experiment with Mus musculus [7]; 0.46 mg/kg with Mus musculus [8]. For the same molecule, the ED50 came to 1.97 mg/kg with Mus musculus [9], 0.36 mg/kg in the experiment with Mus musculus [16], 4.7 mg/kg with Mus musculus [18] and 0.61 mg/kg with Mus musculus [19]. Besides, the Brain level in the experiment on Mus musculus [3] is 1250 pM/g; in the experiment with Mus musculus [4] it was 1440 pM/g; with Mus musculus [10], 383 pM/g; in the experiment with Mus musculus [11], 187 pM/g; in the experiment on Mus musculus [12], 286 pM/g; with Mus musculus [13] it was 339 pM/g. The Brain level is 344 pM/g with Mus musculus [14]; 374 pM/g with Mus musculus [15]; 1820 pM/g in the experiment with Mus musculus [17]; 95 pM/g in the experiment with Mus musculus [20]; 480 pM/g in the experiment on Mus musculus [21]; 5160 pM/g in the experiment on Mus musculus [22].
For the molecule `CC(=O)OC1N=C(c2ccccc2)c2cc(Cl)ccc2NC1=O` (stereo not given), the ED50 in the experiment on Mus musculus [23] was 1.17 mg/kg; with Mus musculus [7], 0.47 mg/kg; in the experiment on Mus musculus [24], 4.8 mg/kg; in the experiment with Mus musculus [18], 2.6 mg/kg.
As to `O=C1Nc2ccc(Cl)cc2C(c2ccccc2)=NC1O` (stereo not given) [OXAZEPAM], the ED50 with Mus musculus [1] stood at 0.18 mg/kg; in the experiment with Mus musculus [2] it was 0.96 mg/kg; in the experiment with Mus musculus [5], 0.21 mg/kg; with Mus musculus [7], 0.49 mg/kg; in the experiment on Mus musculus [8] it was 0.16 mg/kg; with Mus musculus [9], 0.62 mg/kg. For the same molecule, the ED50 with Mus musculus [24] was determined as 6.6 mg/kg; in the experiment with Mus musculus [16], 0.8 mg/kg; with Mus musculus [18] it was 2.4 mg/kg; in the experiment on Mus musculus [19] it was 0.86 mg/kg.
On to `CC(C)(C)C(=O)OC1N=C(c2ccccc2)c2cc(Cl)ccc2NC1=O` (stereo not given) [PIVOXAZEPAM], for which the ED50 in the experiment on Mus musculus [7] came to 0.61 mg/kg; with Mus musculus [9], 0.8 mg/kg; in the experiment on Mus musculus [24], 9 mg/kg; with Mus musculus [18], 5.6 mg/kg.
